Screening data as filed in PubChem BioAssay.
The list is not random: actives were taken first. Their share in the collection is about 1.8%.
NR1D1 modulator – modulators of Rev-erb alpha DNA binding, primary screen, biochemical, FITC-DNA, fluorescence polarization, uHTS. Rev-erbα–FITC-DNA binding, 90 min. AID 1259318, 2017. activity, % at 10 µM. Nuclear receptor subfamily 1 group D member 1 (Homo sapiens), P20393. 0.79% of 370,000 active;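 active means activity above about 14%, limit read from the data; passing the limit was not always enough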
PG9 binder – binders of HIV-1 gp120 antibody PG9, primary screen, biochemical, TR-FRET; HIV-1 gp120 / PG9 antibody interaction; TR-FRET gp120-PG9 antibody binding; inhibition, % at 6.7 µM; 0.43% of 360,000 active; in the data active means inhibition above about 8.5%
Tb MetRS inh – T. brucei MetRS inhibitors, primary screen, biochemical, luminescence; methionyl-tRNA synthetase (Trypanosoma brucei brucei); purified T. brucei MetRS, ATP depletion, Kinase-Glo luminescence; inhibition, % at 11.9 µM; 0.4% of 360,000 active;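 active means inhibition above a per-plate cutoff of the control wells' mean inhibition plus 3 SD, cut at about 5.5% in these data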
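Dosing: 11.9 µM single point; system: parasite MetRS enzyme; technique: luminescence of leftover ATP; times: 15 min enzyme-compound preincubation, 2 h reaction, 10 min detection, 25 °C; replicates: each compound tested once; read-out basis: percent inhibition relative to median high and low control wells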
Rin1-Abl PPI inh – inhibitors of Rin1-Abl protein binding, primary screen, biochemical, TR-FRET; Tyrosine-protein kinase ABL1 (Homo sapiens) + Ras and Rab interactor 1 (Homo sapiens), …; inhibition, % at 7.35 µM; 0.4% of 360,000 active; AID 588664, 2011; in the data active means inhibition above about 5%, passing the limit was not always enough
Tb MetRS conf – T. brucei MetRS inhibitors, confirmation, biochemical, luminescence | T. brucei MetRS enzyme, luminescence (ATP depletion) | shares compounds with Tb MetRS inh | 93% of 1,400 active | inhibition, % at 11.9 µM | AID 624412, 2012; in the data active means inhibition above about 7%
Jurkat cytotox – Jurkat T cell cytotoxicity, cytotoxicity control for T. brucei MetRS inhibitor project, luminescence, high throughput. 12% of 1,400 active. Jurkat cells viability, ATP luminescence. shares compounds with Tb MetRS inh. AID 624413, 2012. inhibition, % at 8.3 µM; in the data active means inhibition above about 15%
Tb MetRS inh FP – T. brucei MetRS inhibitors, orthogonal assay for T. brucei MetRS inhibitor project, biochemical, fluorescence polarization. shares compounds with Tb MetRS inh. purified T. brucei MetRS. inhibition, % at 11.9 µM. 44% of 1,400 active. AID 651607, 2012; in the data active means inhibition above about 17%
Hits are given with their value; 0 = inactive; - = no result given.

SMILES | NR1D1 modulator | PG9 binder | Tb MetRS inh | Rin1-Abl PPI inh | Tb MetRS conf | Jurkat cytotox | Tb MetRS inh FP
CCN(CC(=O)Nc1ccc(OC)cc1)C(=O)c1ccc2c(c1)NC(=O)C(C)S2 (configuration not stated) | 0 | 0 | 17.8 | 0 | 48.2 | 0 | 24.1
CC(=O)O[C@H]1CC2CCC3C(CC[C@@]4(C)C3C[C@H]([N+]3(C)CCCCC3)[C@@H]4OC(C)=O)[C@@]2(C)C[C@@H]1N1CCCCC1 (some centres not stated) | 0 | - | - | - | - | - | -
COC(=O)c1ccc(CSc2nc3cc(Cl)ccc3s2)o1 | 0 | 0 | 0 | 0 | - | - | -
COc1ccccc1NS(=O)(=O)c1cccc(NC(=O)Nc2ccc(Cl)cc2)c1 | 0 | 0 | 51 | 0 | 78 | 0 | 103
Oc1cccc(Nc2nc(O)c(/C=C3\C=Nc4ccccc43)s2)c1 | 0 | 0 | 17 | 0 | 21 | 0 | 28
COc1ccccc1NS(=O)(=O)c1cccc(NC(=O)Nc2ccccc2)c1 | 0 | 0 | 88 | 0 | 100 | 0 | 105
Cc1cccc(NC(=O)CCCSc2nc3ccccc3[nH]2)c1 | 0 | 0 | 17 | 0 | 18 | 0 | 0
COc1ccc(-c2ccc3[nH]c4c(c3c2)CCN2C(=O)[C@@H]([C@H](C)O)[C@@H](N(C)C(=O)Nc3cc(Cl)cc(Cl)c3)C[C@@H]42)cc1 | 0 | 0 | 7.8 | 0 | 10.8 | 0 | 0
CCOC(=O)c1ccc(NC(=O)c2n[nH]c(=O)c3ccccc23)cc1 | 0 | 0 | 0 | 0 | - | - | -
CS(=O)(=O)N(CC(=O)Nc1ccc2c(c1)OCO2)Cc1ccc(Cl)cc1 | 0 | 0 | 14 | 0 | 23 | 0 | 0
CCOc1cccc(C2C(C(=O)c3ccc(C)o3)=C(O)C(=O)N2Cc2ccncc2)c1 (configuration not stated) | 0 | 0 | 0 | 0 | - | - | -
COc1ccc(CNC(=O)CSc2nc3ccccc3n2C(C)=O)cc1 | 0 | 0 | 17.1 | 0 | 28.5 | 0 | 0
COc1cccc(-n2nnnc2SCC(=O)Nc2ccccc2OC)c1 | 0 | 0 | 0 | 0 | - | - | -
O=C(CSc1nnc(COc2ccccc2)n1-c1ccc(Cl)cc1)Nc1ccc(OCc2ccccc2)cc1 | 0 | - | - | - | - | - | -
Cc1cc(N2CCN(C(=O)OC(C)(C)C)C[C@H]2C)ccc1N1CCN(Cc2ccccc2)[C@@H](C)C1 | 0 | 0 | - | - | - | - | -
COc1cc(NC(=O)CCN2CC(C)OC(C)C2)cc(OC)c1 (configuration not stated) | 0 | 0 | 5.8 | 0 | 0 | 0 | 0
COCCNC(=O)C1(C)CCCN(Cc2ccc(C)c3ccccc23)C1 (configuration not stated) | 0 | 0 | 0 | 0 | - | - | -
Cc1nn(C(=O)c2cc3sccc3[nH]2)c(C)c1C | 0 | 0 | 9.2 | 0 | 17 | 0 | 0
COc1ccc(N2CCN(C(=O)CCCSc3nc4ccccc4[nH]3)CC2)cc1 | 0 | 0 | 6.6 | 0 | 20 | 0 | 0
CCOC(=O)c1sc(N)nc1C(F)(F)F | 0 | 0 | 0 | 0 | - | - | -
COc1cccc(CNC(=O)CSc2nnc3c(n2)[nH]c2ccccc23)c1 | 0 | 0 | 20.2 | 0 | 64.1 | 0 | 35.0
CC(=O)Nc1ccc(S(=O)(=O)N2CCN(CCN3CCOCC3)CC2)cc1Cl | 0 | 0 | 0 | 0 | - | - | -
Cc1nc2ccc(C(=O)N(C)Cc3ccccc3)cn2c1N(C)C(=O)CCc1ccccc1 | 0 | 0 | 0 | 0 | - | - | -
O=C(CN1CCSC1=NCc1ccccc1)c1ccc(Cl)c(Cl)c1 | 0 | 0 | 60.7 | 0 | 83.0 | 0 | 66.9
CCOC(=O)Cn1cc(C=O)c2ccccc21 | 0 | 0 | 0 | 0 | - | - | -
SMILES | NR1D1 modulator | PG9 binder | Tb MetRS inh | Rin1-Abl PPI inh | Tb MetRS conf | Jurkat cytotox | Tb MetRS inh FP
N#Cc1cc2c(nc1SCC(=O)O)CCCC2 | 0 | 0 | 0 | 0 | - | - | -
CC(=O)Nc1ccccc1NC(=O)c1ccccc1-c1ccccc1 | 0 | 0 | 46.1 | 0 | 0 | 0 | 0
Clc1ccc2c(NCc3ccccc3)ccnc2c1 | 0 | 0 | 7.9 | 0 | 20 | 19 | 0
C[C@H](O)[C@@H]1C(=O)N2CCc3c([nH]c4ccccc34)[C@@H]2C[C@@H]1N(C)Cc1ccc(Cl)cc1 | 0 | 0 | 86.7 | 0 | 104.4 | 0 | 83.4
CC(C)c1ccc(C2(C)NC(=O)N(CC(=O)NC3CCCC(C)C3C)C2=O)cc1 (configuration not stated) | 0 | 0 | 0 | 0 | - | - | -
COc1ccc(NC(=O)c2ccc(NC(=O)c3cccnc3)cc2)cc1 | 0 | 0 | 0 | 0 | - | - | -
C=CCn1c(NCc2cc(Cl)ccc2O)nc2ccccc21 | 0 | 0 | 13.2 | 0 | 24.9 | 0 | 0
COC(=O)c1sccc1NC(=O)C1CC1 | 0 | 0 | 0 | 0 | - | - | -
O=C(NCc1cc(Br)cc(Br)c1OC(=O)c1ccccc1[N+](=O)[O-])c1ccccc1 | 0 | 0 | 23 | 0 | 28 | 0 | 20
CCOC(=O)CNC(=O)N1CCC(CCC(=O)N(C)Cc2ccccc2)CC1 | 0 | 0 | 5.7 | 0 | 0 | 0 | 0
COc1ccccc1Oc1ccc(NC(=O)Cc2ccccc2)cc1 | 0 | 0 | 0 | 0 | - | - | -
S=C(NCc1cccs1)Nc1cc(Cl)cc(Cl)c1 | 0 | 0 | 23 | 0 | 31 | 0 | 20
O=[N+]([O-])c1[nH]cnc1/C=C/c1ccccc1 | 0 | 0 | 5.6 | 0 | 10.1 | 0 | 0
Cc1ccc(CNC(=O)O[C@H]2CC[C@@]34CCCN3C(=O)CCC[C@H]4[C@H]2C)o1 | 0 | - | - | - | - | - | -
CCOc1cc(N2CCOCC2)c(OCC)cc1NC(=O)c1[nH]c(C)c(C(C)=O)c1C | 0 | 0 | 0 | 0 | - | - | -
Cc1ccc(N2C(=O)CC(N(CCc3ccccc3)C(=S)Nc3ccc(N(C)C)cc3)C2=O)cc1 (configuration not stated) | 0 | 0 | 73.9 | 0 | 45.8 | 0 | 28.5
COC(=O)c1ccc(CSc2nnc(Nc3ccc(C)cc3)s2)o1 | 0 | 0 | 7.5 | 0 | 14.1 | 0 | 0
CCCCNc1nc(NCc2ccccc2)nc2ccccc12 | 0 | 0 | 10 | - | 22 | 62 | 0
CC1CCN(c2nc3c(c(=O)n(C)c(=O)n3C)n2CCSc2nc3ccccc3s2)CC1 | 0 | 0 | 0 | 0 | - | - | -
CC1(C(=O)Nc2ccc3c(c2)OCCO3)CSCC(=O)N1CCCn1ccnc1 (configuration not stated) | 0 | 0 | 0 | - | - | - | -
COc1ccc2[nH]c3nc(SCC(=O)Nc4ccc5c(c4)OCO5)nnc3c2c1 | 0 | 0 | 56.5 | 0 | 87.6 | 0 | 73.3
OCCNc1nc(Nc2ccccc2)nc2ccccc12 | 0 | 0 | 11 | 0 | 31 | 0 | 0
COc1ccc(C2=CCN(C)C(=O)N2c2ccc([N+](=O)[O-])cc2)cc1 | 0 | - | - | - | - | - | -
CO[C@H]1C[C@H](O[C@H]2[C@H](C)[C@@H](O[C@@H]3O[C@H](C)C[C@H](N(C)C)[C@H]3O)[C@@H](C)C[C@]3(CO3)C(=O)[C@H](C)[C@@H](O)[C@@H](C)[C@@H](C)OC(=O)[C@@H]2C)O[C@@H](C)[C@@H]1O | 0 | - | - | - | - | - | -
COCCCN1C(=O)[C@H](CC(=O)N2CCSCC2)[C@]2(C(=O)OC)CCCCC=C12 | 0 | - | - | - | - | - | -
COC(=O)c1cc(-c2ccc(Cl)cc2Cl)n[nH]1 | 0 | 0 | 12.0 | 0 | 29.2 | 0 | 17.8
COc1ccc(C(=O)Nc2cc(C(C)=O)c(/C=C/N(C)C)oc2=O)cc1 | 0 | 0 | 0 | 0 | - | - | -
